From ChEMBL document CHEMBL2086249, “Use of small-molecule crystal structures to address solubility in a novel series of G protein coupled receptor 119 agonists: optimization of a lead and in vivo evaluation” (J Med Chem, 2012)
Each block holds one molecule with its values, some of them ahead of it.

Tests used:
[1] = physchem; conditions: pH 7.4
[2] = Apparent permeability across apical to basolateral side of human Caco2 cells at 10 uM; assay type: ADME, cell-based; conditions: Caco-2
[3] = Hydrolytic stability of the compound at pH 1 to 10; assay type: physicochemical; conditions: buffer
[4] = Plasma clearance in C57BL6 mouse at 2 mg/kg, iv and 5 mg/kg, po; assay type: ADME, organism-based
Outline: (§1)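 IV dose 2 mg/kg in 5% DMSO/95% (hydroxypropyl)-β-cyclodextrin; oral dose given as suspension in aqueous 0.1% pluronic F127, 5 mg/kg for mouse and rat, 13 mg/kg for dog. Dose volumes 5 mL/kg (mouse, rat) and 2 mL/kg (dog). Animals were C57BL6 mice, Han Wistar rats and beagle dogs.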

[5] = Plasma clearance in Han Wistar rat at 2 mg/kg, iv and 5 mg/kg, po; assay type: ADME, organism-based
Outline: as §1

[6] = Plasma clearance in Beagle dog at 2 mg/kg, iv and […] mg/kg, po; assay type: ADME, organism-based, Canis lupus familiaris
[7] = Volume of distribution at steady state in C57BL6 mouse at 2 mg/kg, iv and 5 mg/kg, po; assay type: ADME, organism-based; conditions: in vivo, read-out: Vdss
Outline: as §1

[8] = Volume of distribution at steady state in Beagle dog at 2 mg/kg, iv and 13 mg/kg, po; assay type: ADME, organism-based, Canis lupus familiaris; conditions: in vivo, read-out: Vdss
Outline: as §1

[9] = Volume of distribution at steady state in Han Wistar rat at 2 mg/kg, iv and 5 mg/kg, po; assay type: ADME, organism-based; conditions: in vivo, read-out: Vdss
Outline: as §1

[10] = Half life in C57BL6 mouse at 5 mg/kg, po; assay type: ADME, organism-based; set-up: dose 5 mg/kg, route oral; conditions: in vivo
Outline: (§2)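 Single-dose PK in C57BL6 mice, Han Wistar rats and beagle dogs. Intravenous 2 mg/kg in 5% DMSO/95% (hydroxypropyl)-β-cyclodextrin. Oral dosing as a suspension in aqueous 0.1% (w/v) pluronic F127, at 5 mg/kg for mouse and rat and 13 mg/kg for dog. Dose volume 5 mL/kg for rodents and 2 mL/kg for dog.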

[11] = Half life in Han Wistar rat at 5 mg/kg, po; assay type: ADME, organism-based; set-up: dose 5 mg/kg, route oral; conditions: in vivo
Outline: as §2

[12] = Half life in Beagle dog at 13 mg/kg, po; assay type: ADME, organism-based, Canis lupus familiaris; set-up: dose 13 mg/kg, route oral; conditions: in vivo
Outline: as §2

[13] = Half life in C57BL6 mouse at 2 mg/kg, iv; assay type: ADME, organism-based; set-up: dose 2 mg/kg, route intravenous; conditions: in vivo
Outline: as §2

[14] = Half life in Han Wistar rat at 2 mg/kg, iv; assay type: ADME, organism-based; set-up: dose 2 mg/kg, route intravenous; conditions: in vivo
Outline: as §2

[15] = Half life in Beagle dog at 2 mg/kg, iv; assay type: ADME, organism-based, Canis lupus familiaris; set-up: dose 2 mg/kg, route intravenous; conditions: in vivo
Outline: as §2

[16] = Oral bioavailability in C57BL6 mouse at 5 mg/kg; assay type: ADME, organism-based; conditions: in vivo
Outline: as §1

[17] = Oral bioavailability in Han Wistar rat at 5 mg/kg; assay type: ADME, organism-based; conditions: in vivo
Outline: as §1

[18] = Oral bioavailability in Beagle dog at 13 mg/kg; assay type: ADME, organism-based, Canis lupus familiaris; conditions: in vivo
Outline: as §2

[19] = Intrinsic clearance in mouse hepatocytes assessed per million cells; assay type: ADME, cell-based, Hepatocyte; conditions: read-out: CLH
[20] = Intrinsic clearance in rat hepatocytes assessed per million cells; assay type: ADME, cell-based, Hepatocyte; conditions: read-out: CLH
[21] = Intrinsic clearance in dog hepatocytes assessed per million cells; assay type: ADME, cell-based, Canis lupus familiaris, Hepatocyte; conditions: read-out: CLH
[22] = Drug excretion in bile-duct cannulated Han Wistar rat bile; assay type: ADME; conditions: in vivo
[23] = Drug excretion in bile-duct cannulated Han Wistar rat urine; assay type: ADME; conditions: in vivo
[24] = Cmax in C57BL6 mouse at 5 mg/kg; assay type: ADME, organism-based; set-up: dose 5 mg/kg; conditions: in vivo
[25] = Cmax in C57BL6 mouse at 30 mg/kg; assay type: ADME, organism-based; set-up: dose 30 mg/kg; conditions: in vivo
[26] = Cmax in C57BL6 mouse at 100 mg/kg; assay type: ADME, organism-based; set-up: dose 100 mg/kg; conditions: in vivo
[27] = Cmax in Han Wistar rat at 5 mg/kg; assay type: ADME, organism-based; set-up: dose 5 mg/kg; conditions: in vivo
[28] = Cmax in Han Wistar rat at 100 mg/kg; assay type: ADME, organism-based; set-up: dose 100 mg/kg; conditions: in vivo
[29] = Cmax in Beagle dog at 1 mg/kg; assay type: ADME, organism-based, Canis lupus familiaris; set-up: dose 1 mg/kg; conditions: in vivo
[30] = Cmax in Beagle dog at 5 mg/kg; assay type: ADME, organism-based, Canis lupus familiaris; set-up: dose 5 mg/kg; conditions: in vivo
[31] = Cmax in Beagle dog at 10 mg/kg; assay type: ADME, organism-based, Canis lupus familiaris; set-up: dose 10 mg/kg; conditions: in vivo
[32] = Cmax in Beagle dog at 50 mg/kg; assay type: ADME, organism-based, Canis lupus familiaris; set-up: dose 50 mg/kg; conditions: in vivo
[33] = AUC (0 to 12 hrs) in C57BL6 mouse at 5 mg/kg; assay type: ADME, organism-based; set-up: time < 12 hr, dose 5 mg/kg; conditions: plasma
[34] = AUC (0 to 6 hrs) in C57BL6 mouse at 30 mg/kg; assay type: ADME, organism-based; set-up: time < 6 hr, dose 30 mg/kg; conditions: plasma
[35] = AUC (0 to 12 hrs) in C57BL6 mouse at 100 mg/kg; assay type: ADME, organism-based; set-up: time < 12 hr, dose 100 mg/kg; conditions: plasma
[36] = AUC (0 to 24 hrs) in Han Wistar rat at 5 mg/kg; assay type: ADME, organism-based; set-up: time < 24 hr, dose 5 mg/kg; conditions: plasma
[37] = AUC (0 to 24 hrs) in Han Wistar rat at 100 mg/kg; assay type: ADME, organism-based; set-up: time < 24 hr, dose 100 mg/kg; conditions: plasma
[38] = AUC (0 to 24 hrs) in Beagle dog at 1 mg/kg; assay type: ADME, organism-based, Canis lupus familiaris; set-up: time < 24 hr, dose 1 mg/kg; conditions: plasma
[39] = AUC (0 to 24 hrs) in Beagle dog at 5 mg/kg; assay type: ADME, organism-based, Canis lupus familiaris; set-up: time < 24 hr, dose 5 mg/kg; conditions: plasma
[40] = AUC (0 to 24 hrs) in Beagle dog at 10 mg/kg; assay type: ADME, organism-based, Canis lupus familiaris; set-up: time < 24 hr, dose 10 mg/kg; conditions: plasma
[41] = AUC (0 to 24 hrs) in Beagle dog at 50 mg/kg; assay type: ADME, organism-based, Canis lupus familiaris; set-up: time < 24 hr, dose 50 mg/kg; conditions: plasma

Papp A→B at 10 µM [2]: 85 ×10⁻⁶ cm/s | Stability [3]: Stable | clearance [4]: 49 mL/min/kg | clearance [5]: 28 mL/min/kg | clearance [6]: 3.6 mL/min/kg | Vd [7]: 2.4 L/kg | Vd [8]: 4.1 L/kg | Vd [9]: 5.1 L/kg | half-life [10]: 1 h | half-life [11]: 6 h | half-life [12]: 5 h | half-life [13]: 1 h | half-life [14]: 3 h | half-life [15]: 11 h | bioavailability [16]: 22% | bioavailability [17]: 29% | bioavailability [18]: 24% | hepatocyte CLint [19]: 67 µL/min/1e6 cells | hepatocyte CLint [20]: 29 µL/min/1e6 cells | hepatocyte CLint [21]: 5.6 µL/min/1e6 cells | Drug excretion [22]: Active | Drug excretion [23]: Active | Cmax [24]: 400 nM | Cmax [25]: 3500 nM | Cmax [26]: 14000 nM | Cmax [27]: 700 nM | Cmax [28]: 6300 nM | Cmax [29]: 600 nM | Cmax [30]: 2500 nM | Cmax [31]: 1300 nM | Cmax [32]: 10000 nM | AUC(0-t) at 12 h [33]: 0.7 µM·h | AUC(0-t) at 6 h [34]: 6.4 µM·h | AUC(0-t) at 12 h [35]: 42 µM·h | AUC(0-t) at 24 h [36]: 2.7 µM·h | AUC(0-t) at 24 h [37]: 97 µM·h | AUC(0-t) at 24 h [38]: 4 µM·h | AUC(0-t) at 24 h [39]: 14 µM·h | AUC(0-t) at 24 h [40]: 11 µM·h | AUC(0-t) at 24 h [41]: 119 µM·h | logD ([1]; octanol/phosphate buffer): 3.3
Structure (SMILES): CC(C)c1nc(N2CCN(c3ncc(OCc4ccncc4C#N)cn3)[C@H](C)C2)no1

logD ([1]; octanol/phosphate buffer): 3.1
Structure (SMILES): C[C@@H]1CN(c2noc(C3CC3)n2)CCN1c1ncc(OCc2ccncc2C#N)cn1

logD ([1]; octanol/phosphate buffer): 4
Structure (SMILES): C[C@@H]1CN(c2noc(C(F)(F)F)n2)CCN1c1ncc(OCc2ccncc2C#N)cn1

logD ([1]; octanol/water): 2.9
Structure (SMILES): C[C@@H]1CN(c2noc(C(F)F)n2)CCN1c1ncc(OCc2ccncc2C#N)cn1

logD ([1]; octanol/phosphate buffer): 3.5
Structure (SMILES): C[C@@H]1CN(c2nc(C3CC3)no2)CCN1c1ncc(OCc2ccncc2C#N)cn1

logD ([1]; octanol/water): 3.1
Structure (SMILES): C[C@@H]1CN(c2nc(C(F)(F)F)no2)CCN1c1ncc(OCc2ccncc2C#N)cn1

The next lines start with the molecule.

Structure (SMILES): C[C@@H]1CN(C(=O)OC(C)(C)C)CCN1c1ncc(OCc2ccc(-n3cnnn3)cc2)cn1
logD ([1]; octanol/phosphate buffer): > 4.3

Structure (SMILES): C[C@@H]1CN(C(=O)OC(C)(C)C)CCN1c1ncc(OCc2ccc(S(C)(=O)=O)cc2F)cn1
logD ([1]; octanol/phosphate buffer): 3.7

Structure (SMILES): C[C@@H]1CN(C(=O)OC(C)(C)C)CCN1c1ncc(OCc2ccc(S(C)(=O)=O)cc2C#N)cn1
logD ([1]; octanol/phosphate buffer): 3.3

Structure (SMILES): C[C@@H]1CN(C(=O)OC(C)(C)C)CCN1c1ncc(OCc2ccc(S(C)(=O)=O)cn2)cn1
logD ([1]; octanol/water): 3

Structure (SMILES): CC(C)(C)OC(=O)N1CCN(c2ncc(OCc3ccncc3)cn2)CC1
logD ([1]; octanol/phosphate buffer): 3.4

Structure (SMILES): Cc1cc(COc2cnc(N3CCN(C(=O)OC(C)(C)C)CC3)nc2)ccn1
logD ([1]; octanol/phosphate buffer): 3.7

Structure (SMILES): Cc1cnccc1COc1cnc(N2CCN(C(=O)OC(C)(C)C)CC2)nc1
logD ([1]; octanol/water): 3.8

Structure (SMILES): COc1cnccc1COc1cnc(N2CCN(C(=O)OC(C)(C)C)CC2)nc1
logD ([1]; octanol/phosphate buffer): 3.8

Structure (SMILES): CC(C)(C)OC(=O)N1CCN(c2ncc(OCc3ccncc3F)cn2)CC1
logD ([1]; octanol/phosphate buffer): 3.6

Structure (SMILES): CC(C)(C)OC(=O)N1CCN(c2ncc(OCc3ccncc3C#N)cn2)CC1
logD ([1]; octanol/phosphate buffer): 2.8

Structure (SMILES): Cc1cnccc1COc1cnc(N2CCN(C(=O)OC(C)(C)C)C[C@H]2C)nc1
logD ([1]; octanol/phosphate buffer): 3.8

Structure (SMILES): C[C@@H]1CN(C(=O)OCC(F)(F)F)CCN1c1ncc(OCc2ccncc2C#N)cn1
logD ([1]; octanol/phosphate buffer): 3

Structure (SMILES): C[C@@H]1CN(c2ncc(F)cn2)CCN1c1ncc(OCc2ccncc2C#N)cn1
logD ([1]; octanol/phosphate buffer): 3.4
